Data: ChEMBL document CHEMBL4825662 (J Med Chem, 2021)
In brackets after ≈: the same amount, converted by molar mass.

Experiments:
Human orthopneumovirus [1] = assay: Antiviral activity against Respiratory syncytial virus A2 infected in human Hep2 cells by Plaque reduction assay; type: functional, organism-based; conditions: A2, HEp-2
Outline: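 Hep2 cells were infected with RSV strain A2 in the presence of compound. Plaques were detected by immunostaining after 48 h. Values are the average of at least two testing occasions.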

[2] = Cytotoxicity against human Hep2 cells; type: cell-based; conditions: HEp-2 cells
Outline: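 Hep2 cells were cultured in parallel with the plaque assays at compound concentrations of 0.01 nM to 100 μM. Viability was read by MTT, CellTox green or CellTiter-Glo.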

Human orthopneumovirus [3] = assay: Antiviral activity against Respiratory syncytial virus A2 infected in African green monkey Vero cells by Plaque reduction assay; type: functional, organism-based
[4] = Cytotoxicity against African green monkey Vero cells by MTT assay; type: cell-based; conditions: chlorocebus sabaeus
Outline: (§1)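 Viability was assessed by MTT after culture with compound at 0.01 nM to 100 μM, run in parallel with plaque reduction assays. Values are the average of at least two testing occasions.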

[5] = Protein binding in rat plasma assessed as unbound fraction at 5 uM by LC-MS/MS analysis based equilibrium dialysis method; type: ADME, cell-free
[6] = Protein binding in dog plasma assessed as unbound fraction at 5 uM by LC-MS/MS analysis based equilibrium dialysis method; type: ADME, cell-free, Canis lupus familiaris
[7] = Protein binding in human plasma assessed as unbound fraction at 5 uM by LC-MS/MS analysis based equilibrium dialysis method; type: ADME, cell-free
[8] = Intrinsic clearance in Sprague-Dawley rat liver microsomes preincubated followed by NADPH addition and measured up to 45 mins by LC-MS/MS analysis; type: ADME, Microsome
[9] = Intrinsic clearance in Beagle dog liver microsomes preincubated followed by NADPH addition and measured up to 45 mins by LC-MS/MS analysis; type: ADME, Canis lupus familiaris, Microsome
[10] = Intrinsic clearance in human liver microsomes preincubated followed by NADPH addition and measured up to 45 mins by LC-MS/MS analysis; type: ADME, Microsome
[11] = Thermodynamic solubility in PBS at 1 to 100 uM at pH 7.4 by HPLC-UV method; type: physicochemical; conditions: dose 1-100 µM, read-out: Therm_solubility
[12] = Apparent permeability across apical to basolateral side in MDCK-MDR1 cells at 10 uM measured at 60 mins by LC-MS/MS analysis; type: ADME, cell-based, Canis lupus familiaris; conditions: dog, mdck-mdr1, 1 h, 10 µM
[13] = Efflux ratio of apparent permeability in MDCK-MDR1 cells at 10 uM measured at 60 mins by LC-MS/MS analysis; type: ADME, cell-based, Canis lupus familiaris; conditions: dog, mdck-mdr1, 1 h, 10 µM
[14] = Cmax in Sprague-Dawley rat at 5 mg/kg, po administered via gavage measured after 0.02 to 24 hrs by tandem liquid chromatography/mass spectrometry; type: ADME, organism-based; set-up: route oral, dose 5 mg/kg, time upper 24 hrs, time lower 0.02 hrs; conditions: in vivo
Outline: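 Male Sprague–Dawley rats weighing 200–250 g, 3 per route, were used. The i.v. bolus was 1 mg/kg at 1 mg/mL in 40:60 dimethylacetamide/saline. Oral gavage doses were 5 or 10 mg/kg at 5 mg/mL in 1% methyl cellulose with 0.1% Tween 80. Heparinized blood was taken at 0.02–24 h (ten time points). Plasma was analyzed by LC-MS/MS after acetonitrile precipitation.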

[15] = Clearance in Sprague-Dawley rat at 1 mg/kg, iv administered […] measured after 0.02 to 24 hrs by tandem liquid chromatography/mass spectrometry; type: ADME, organism-based; conditions: in vivo, time 0.02-24 hrs
[16] = Volume of distribution at steady state in Sprague-Dawley rat at 1 mg/kg, iv administered […] measured after 0.02 to 24 hrs by tandem liquid chromatography/mass spectrometry; type: ADME, organism-based; conditions: in vivo, time 0.02-24 hrs, read-out: Vdss
Outline: (§2)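 Male Sprague–Dawley rats (200–250 g), 3 per route. IV bolus at 1 mg/kg, 1 mg/mL in 40:60 dimethylacetamide/saline; oral gavage at 5 or 10 mg/kg, 5 mg/mL in 1% methyl cellulose, 0.1% Tween 80 in water. Serial blood at 0.02–24 h (ten points) into heparin, spun at 4 °C, plasma frozen; acetonitrile protein precipitation, ESI LC-MS/MS with matrix curve and internal standards.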

[17] = Oral bioavailability in Sprague-Dawley rat at 10 mg/kg administered via gavage measured after 0.02 to 24 hrs by tandem liquid chromatography/mass spectrometry; type: ADME, organism-based; conditions: in vivo, time 0.02-24 hrs; outline: as §2
Fusion glycoprotein F0 = Fusion glycoprotein F0 (Human respiratory syncytial virus A (strain A2), UniProt P03420); assay: Inhibition of Respiratory syncytial virus fusion protein
Fusion glycoprotein F0, sequence (P03420 26-109 limits assumed): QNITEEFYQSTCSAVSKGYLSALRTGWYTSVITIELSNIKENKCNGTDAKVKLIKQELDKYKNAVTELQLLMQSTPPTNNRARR
Fusion glycoprotein F0, sequence (P03420 137-574 limits assumed): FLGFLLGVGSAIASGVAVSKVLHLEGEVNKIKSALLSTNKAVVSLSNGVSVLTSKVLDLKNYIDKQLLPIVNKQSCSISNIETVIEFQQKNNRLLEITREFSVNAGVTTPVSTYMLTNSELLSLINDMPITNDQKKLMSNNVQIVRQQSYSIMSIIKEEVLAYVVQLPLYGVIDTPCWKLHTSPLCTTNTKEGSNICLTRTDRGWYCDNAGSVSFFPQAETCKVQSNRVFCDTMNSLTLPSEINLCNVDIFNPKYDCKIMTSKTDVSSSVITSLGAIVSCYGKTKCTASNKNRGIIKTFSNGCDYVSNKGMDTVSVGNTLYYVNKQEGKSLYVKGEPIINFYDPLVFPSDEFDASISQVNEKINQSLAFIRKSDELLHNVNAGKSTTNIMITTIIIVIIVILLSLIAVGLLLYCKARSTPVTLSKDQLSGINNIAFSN
Outline: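 293T cells cotransfected with codon-optimized RSV A2 F plasmid and a GAL4-responsive luciferase reporter, mixed after 24 h with a second 293T population expressing GAL4-NF-κB transactivator. Threefold serial compound dilutions present during mixing; F-mediated fusion read as luciferase after 24 h. IC₅₀ averaged over at least two testing occasions.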

Human orthopneumovirus [18] = assay: Antiviral activity against Respiratory syncytial virus A2 by Plaque reduction assay; type: functional, organism-based
Outline: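 Vero cells were infected with RSV A2 for 48 h with compound at 0.01 nM to 100 μM. Plaques were detected by immunostaining. Values are the average of at least two testing occasions.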

[19] = Cytotoxicity against human HepG2 cells by MTT assay; type: cell-based; outline: as §1

N=C(N)c1ccc2c(c1)nc(CN1C(=O)C3(CC3)c3ccc(F)cc31)n2CCCC(F)(F)F
EC50 (Human orthopneumovirus [1]): 0.0005 µM | CC50 [2]: > 20 µM

CC(C)CCn1c(CN2C(=O)C3(CC3)c3cccc(F)c32)nc2cc(CN)ccc21
EC50 (Human orthopneumovirus [3]): 0.0408 µM | CC50 [4]: 31.1 µM | fraction unbound at 5 µM [5]: 0.104 | fraction unbound at 5 µM [6]: 0.147 | fraction unbound at 5 µM [7]: 0.42 | Microsomal intrinsic clearance [8]: 37.8 µL/min | intrinsic clearance [9]: 2.23 µL/min | intrinsic clearance (CLint) [10]: 7 µL/min | solubility thermodynamic [11]: 1230 µM (≈ 500 µg/mL) | Papp [12]: 0.19 10^-6 cm/s | Ratio [13]: 227 | Cmax [14]: 31.3 ng/mL | clearance [15]: 108 mL/min/kg | Vd [16]: 11.9 L/kg | bioavailability [17]: 8.8%

CC(C)CCn1c(CN2C(=O)C3(CCCC3)Cc3ccccc32)nc2cc(CN)ccc21
EC50 (Human orthopneumovirus [3]): 14 µM | CC50 [4]: 11.5 µM

CC(C)CCn1c(CN2C(=O)C3(CC3)c3ccncc32)nc2cc(CN)ccc21
IC50 (Fusion glycoprotein F0): 0.0009 µM | EC50 (Human orthopneumovirus [18]): 0.0021 µM

CC(C)CCn1c(CN2C(=O)C3(CC3)c3ccc(Cl)cc32)nc2cc(CN)ccc21
EC50 (Human orthopneumovirus [3]): 0.0067 µM | CC50 [4]: 4.5 µM

O=C1N(Cc2nc3ccccc3n2CCCC(F)(F)F)c2cc(F)ccc2C12CC2
EC50 (Human orthopneumovirus [3]): 0.0179 µM | CC50 [4]: > 25 µM

CS(=O)(=O)c1ccc2c(c1)nc(CN1C(=O)C3(CC3)c3ccc(F)cc31)n2CCCC(F)(F)F
EC50 (Human orthopneumovirus [3]): 3.64 µM | CC50 [19]: > 25 µM
